# SR-BI DiI-HDL act: enhances SR-BI lipid uptake from DiI-HDL; AID 504775; activation, % at 12.5 µM; CHO ldlA[mSR-BI] cells, DiI-HDL uptake fluorescence, 3 h; 100 = double the neutral-control signal; 320,000 tested, 0.096% active;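 active = mean replicate activation of at least 60% and every replicate at or above 60%; inconclusive = mean or all-replicate condition met, but not both; inactive = mean below 60% and not all replicates reaching 60%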;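 also: 0% = median plate neutral-control signal and 100% = twice that signal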
#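 Test system: SR-BI-overexpressing, LDLR-lacking CHO cells. Measured by: DiI fluorescence, bottom read. Medium: Ham's F12 with 0.5% BSA, HEPES 25 mM, pH 7.4. Timing: 3 h uptake period with compound, 37 °C.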
# dFosB act: enhances mouse delta FosB homodimer DNA binding; activation, % at 25 µM; 340,000 tested, 0.99% active; purified delta FosB, TAMRA-CDK5 oligo fluorescence polarization; percent of positive-control signal above neutral wells; P13346;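 active = mean activation above about 17%, with every replicate also reaching it, limit read from the data, passing the limit was not always enough; inconclusive = only one of the two conditions met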
# Target sequence (P13346 whole entry, looked up): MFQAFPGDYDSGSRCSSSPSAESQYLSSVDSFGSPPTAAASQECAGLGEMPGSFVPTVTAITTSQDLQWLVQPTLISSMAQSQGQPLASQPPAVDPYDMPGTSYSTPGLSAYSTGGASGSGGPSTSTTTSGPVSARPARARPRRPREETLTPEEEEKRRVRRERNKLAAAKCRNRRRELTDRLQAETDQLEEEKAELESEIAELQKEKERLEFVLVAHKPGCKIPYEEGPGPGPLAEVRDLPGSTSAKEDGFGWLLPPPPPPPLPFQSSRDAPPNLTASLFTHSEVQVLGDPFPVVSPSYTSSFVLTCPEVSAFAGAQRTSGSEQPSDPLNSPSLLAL
# SR-BI HDL uptake: mouse SR-BI HDL lipid transfer inhibition; Q61009; ldlA[mSR-BI] CHO cells, DiI-HDL uptake fluorescence, 3 h; inhibition, % at 12.5 µM; 320,000 tested, 0.96% active; AID 488896;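 active = mean replicate inhibition of at least 70% and a set share of replicates each scoring 70 or more; inconclusive = meets just one of the two criteria; inactive = fails both criteria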;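 also: 0% = median of neutral control wells and 100% = median of positive control wells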
# CAL PDZ FP-1: blocks peptide binding to the human CAL PDZ domain | purified CAL PDZ, TMR-peptide fluorescence polarization, 1 h | inhibition, % at 24.9 µM | 300,000 tested, 0.92% active;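 active = mean inhibition of at least 30% with at least half of replicates also reaching 30%; inconclusive = no clear call, values can overlap the other calls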;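 also: 0% = DMSO neutral control and 100% = excess unlabeled competitor peptide PRC23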
# CAL PDZ FP-2: blocks peptide binding to human CAL PDZ domain; Q9HD26; purified CAL PDZ, TMR-peptide fluorescence polarization, 1 h; inhibition, % at 20 µM; 330,000 tested, 0.02% active; AID 504414;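 active = highest replicate inhibition of at least 40%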;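 also: plate controls were DMSO neutral control wells for no effect and unlabeled competitor peptide control wells for full effect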
#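 Assay system – tagged CAL PDZ protein CerCALP, purified · Timing – 1 h at RT · Compound – single point, 20 µM · Measured by – fluorescence polarization from S- and P-plane intensities, G-factor corrected · Evaluation – inhibition from polarization loss · Probe or stimulus – TMR reporter peptide T*-PRC34 · Buffer or medium – pH 7.4 phosphate-saline buffer, reducing agent, detergent, IgG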
# Active calls of the source: *; ? = inconclusive; . = not tested or not shown; + = active, no number. Sampled rows, rich in hits. Any-hit rate of the full collection: about 2.8%.
SMILES,SR-BI DiI-HDL act,dFosB act,SR-BI HDL uptake,CAL PDZ FP-1,CAL PDZ FP-2
NC(=O)C1CCN(C(=O)C2(NC(=O)Nc3cccc(F)c3)CCCCC2)CC1,.,-7,.,.,-1
CCCC(=O)Nc1ccc(C(=O)Nc2cc(C(F)(F)F)ccc2Cl)cc1,-74,6,74*,-2,0
O=C(Nc1ccc(F)cc1F)c1ccc(S(=O)(=O)NCc2ccco2)cc1,-29,-1,29,48*,-1
COc1ccc(C(CC(=O)O)c2cc(OC)c(OC)c(OC)c2)cc1OC (centres undefined),430*,-6,-430,-2,0
CCCc1ccc(C(=O)NNc2cccc(C)c2)cc1,-47,0,47,-3,-1
COc1cccc(/C=N/NC(=O)c2ccc(-c3ccccc3)cc2)c1O,-123,16,123*,0,-1
CCC(C)C(NC(=O)C1CCC(C)CC1)C(=O)Nc1ccc(OC)cc1OC (centres undefined),-79,3,79*,-3,.
COC(=O)c1ccc(NC(=O)c2cccc(NC(=O)c3ccccc3)c2)cc1,-73,2,73*,-1,-2
CCOC(=O)CCCNC(=O)CN1CCC(c2nc3ccccc3s2)CC1,.,6,.,-2,-3
Cc1cccc(C)c1NC(=S)N/N=C/c1c(Cl)cccc1Cl,-4,13,4,33*,-2
CCOc1ccc(NC(=O)CN(C)C(=O)c2ccc3c(c2)C(=O)N(CCC(C)C)C3=O)cc1OCC,-78,-22,78*,-2,-2
Cc1[nH]n(C(C)(C)C)c(=O)c1Sc1ccc(Cl)cc1,-6,2,6,2,0
CCCn1c(=S)[nH]c2cc(C(=O)NCC3CCCO3)ccc2c1=O (centres undefined),11,3,-11,.,-1
CC(=O)Nc1ccc(S(=O)(=O)N(C)CC(=O)OC(C)C(=O)N(C)Cc2ccccc2)cc1 (centres undefined),7,-1,-7,-2,-2
CCOc1ccc(NC(=O)CN(C)C(=O)c2ccc(N3CCOCC3)c([N+](=O)[O-])c2)cc1OCC,-51,-2,51,0,-4
COc1ccccc1C(=O)NC(CCSC)C(=O)NNC(=O)C(C)Oc1ccccc1F (centres undefined),-5,-7,5,.,0
N#CCCN(Cc1ccccc1)S(=O)(=O)c1cccs1,-10,-3,10,61*,.
Cn1c(=O)c2sccc2n2c(CCCC(=O)NCCc3ccccc3)nnc12,10,-6,-10,18,0
C[C@@H]1CN([C@H](C)CO)C(=O)c2cc(NC(=O)Cc3cn(C)c4ccccc34)ccc2O[C@H]1CN(C)S(=O)(=O)c1ccc(F)cc1,-73,0,73*,1,-1
O=C(N/N=C/c1cccnc1)c1[nH]ncc1Br,-10,-7,10,49*,0
CN(C)Cc1nnnn1-c1cccc(-n2nnnc2CN(C)C)c1,19,1,-19,-1,0
O=C(COC(=O)CNS(=O)(=O)c1ccc(Br)cc1Cl)NCCc1ccccc1,-1,-14,1,-1,-2
O=C(NCc1ccc2c(c1)OCO2)C1CC(=O)N(CCc2ccc(F)cc2)C1 (centres undefined),.,2,.,1,-1
CCN1/C(=C/C(C)=O)Sc2ccc(OC)cc21,5,-6,-5,48*,-1
CCN(C(=O)c1ccc(=O)[nH]c1)c1c(N)n(Cc2ccccc2)c(=O)[nH]c1=O,12,1,-12,.,-1
SMILES,SR-BI DiI-HDL act,dFosB act,SR-BI HDL uptake,CAL PDZ FP-1,CAL PDZ FP-2
CN(CCOc1ccccc1)C(=O)CCc1c[nH]c2ccccc12,-13,-17,13,1,0
COc1cc(NC(=O)C2=C(C)OCCS2)c(Cl)cc1C(=O)NCCN(C)C,2,2,-2,.,0
COc1ccc(CNC(=O)CSc2nnc(NC(=O)c3ccccc3F)s2)cc1,.,15,.,-7,-2
CC(=O)N1CCc2cc(S(=O)(=O)NCc3ccc(C)cc3)ccc21,-8,7,8,4,0
COCC(C)N1CC(O)=C(c2nc(-c3ccc(Cl)cc3)cs2)C1=N (centres undefined),-82,-3,82*,-2,0
CCC(C(=O)OC)n1cnc2c(nnn2-c2ccc(C)cc2)c1=O (centres undefined),-7,-20,7,.,-1
O=c1cccc2c1c1cc[nH]c3ccc(=O)n2c31,43,0,-43,49*,-1
CCOC(=O)Cn1c(=O)oc2cc(S(=O)(=O)N(C)Cc3ccccc3)ccc21,10,-7,-10,76*,0
COCC(=O)N1CCC(Oc2ccc(C(=O)N(C)Cc3nccs3)cc2)CC1,5,1,-5,-4,-2
Cc1ccccc1N1CCN(C2CCCN(C(=O)c3csc(C(C)C)n3)C2)CC1 (centres undefined),-68,-11,68,54*,-1
COc1ccc(-c2cn3cc([N+](=O)[O-])ccc3n2)cc1OC,10,-12,-10,60*,0
C/C(=N\NC(=O)c1ccc(CN2CCc3ccccc3C2)cc1)c1ccccc1O,-109,15,109*,3,-1
CN(C)/C=C/C(=O)c1ccc(F)cc1,4,-3,-4,1,-2
COc1cccc(NC(=O)c2ccnc(N3CCC(C(=O)NCc4cc(OC)ccc4OC)CC3)c2)c1,-79,-19,79*,.,-2
CCN(CC)c1ccc(/C=C(/C#N)c2nc3ccc(C)cc3[nH]2)c(OC(C)C)c1,-102,-14,102*,-5,-2
COc1cccc(C(=O)N=c2sc3c(C)ccc(OC)c3n2C)c1,-81,0,81*,1,-1
CCC(C)c1ccc(C2C3=C(Nc4nc(N)[nH]c(=O)c42)c2ccccc2C3=O)cc1 (centres undefined),.,33*,.,-1,-3
CCOC(=O)c1cnc(SCCc2ccccc2)nc1N,3,-2,-3,-1,-2
O=C1c2cccc3cccc(c23)C(=O)N1Cc1cccnc1,10,12,-10,-2,-1
CCOC(=O)c1c(NC(=O)COC(=O)c2cnccn2)sc(C(=O)NC)c1C,-1,39*,1,-3,0
COC(=O)c1ccccc1NC(=O)CCCn1nc(C)c2c(C)n(-c3ccccc3)nc2c1=O,-9,-2,9,.,0
O=C1COc2ccccc2CN1,.,0,.,+,-1

# Screening data (PubChem BioAssay)
